According to ChEMBL document CHEMBL1764958, “Synthesis and biological evaluation of 3,7-diazabicyclo[4.3.0]nonan-8-ones as potential nootropic and analgesic drugs” (2011):
Calls of active or inactive are those of the source. The calls are words filed in the database; no cut-off is given here.

Assays:
[1] = tested on: Mus musculus; assay: Antiamnesic activity in ip dosed mouse assessed as reversal of scopolamine-induced amnesia after 20 mins by passive-avoidance test; assay type: functional; conditions: for minimal effective dose: Mus musculus, ip, 20 min, read-out: MED
[2] = tested on: Rattus norvegicus; assay: Antihyperalgesic activity in rat assessed as reversal of oxaliplatin-induced mechanical hyperalgesia at 10 mg.kg, ip by paw pressure test; assay type: functional, organism-based
Method in brief: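 Rats received oxaliplatin 2.4 mg/kg ip on 5 consecutive days each week, for 15 injections totalling 36 mg/kg. Mechanical hyperalgesia was then measured by the paw-pressure test after a single ip dose of 10 mg/kg. Pregabalin 30 mg/kg po served as reference.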

[3] = organism: Mus musculus; assay: Antihyperalgesic activity against thermal hyperalgesia in saline treated mouse diabetic neuropathy model assessed as licking latency time after 30 mins by hot plate test (reference value: 18 +/- 1.5 sec)
[4] = organism: Mus musculus; assay: Antihyperalgesic activity against thermal hyperalgesia in saline treated mouse diabetic neuropathy model assessed as licking latency time after 15 mins by hot plate test (reference value: 18.1 +/- 1.1 sec)
[5] = organism: Mus musculus; assay: Antihyperalgesic activity against thermal hyperalgesia in saline treated mouse diabetic neuropathy model assessed as licking latency time after 45 mins by hot plate test (reference value: 17.8 +/- 1.5 sec)
[6] = organism: Mus musculus; assay: Antihyperalgesic activity against thermal hyperalgesia in saline treated mouse diabetic neuropathy model assessed as licking latency time after 60 mins by hot plate test (reference value: 18.4 +/- 1.6 sec)
[7] = organism: Mus musculus; assay: Antihyperalgesic activity against streptozotocin-induced thermal hyperalgesia in mouse diabetic neuropathy model assessed as licking latency time after 15 mins by hot plate test (reference value: 9.4 +/- 1.3 sec)
[8] = organism: Mus musculus; assay: Antihyperalgesic activity against streptozotocin-induced thermal hyperalgesia in mouse diabetic neuropathy model assessed as licking latency time after 45 mins by hot plate test (reference value: 9.3 +/- 1.2 sec)
[9] = organism: Mus musculus; assay: Antihyperalgesic activity against streptozotocin-induced thermal hyperalgesia in mouse diabetic neuropathy model assessed as licking latency time after 30 mins by hot plate test (reference value: 10.1 +/- 0.8 sec)
[10] = organism: Mus musculus; assay: Antihyperalgesic activity against streptozotocin-induced thermal hyperalgesia in mouse diabetic neuropathy model assessed as licking latency time after 60 mins by hot plate test (reference value: 10.4 +/- 1.2 sec)
[11] = tested on: Mus musculus; assay: Antiamnesic activity in mouse assessed as reversal of scopolamine-induced amnesia at 10 mg/kg, ip after 20 mins by passive-avoidance test; assay type: functional, organism-based; design: dose 10 mg/kg
Method in brief: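 Mice; compounds dissolved in saline, given ip 20 min before the training session of the passive-avoidance test. Scopolamine injected immediately after punishment. Doses tested up to 10 mg/kg; activity read as reversal of scopolamine-induced amnesia at retention. Each value is the mean of 8-18 mice, compared against scopolamine-treated mice.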

[12] = tested on: Rattus norvegicus; assay: Antihyperalgesic activity in rat assessed as reversal of oxaliplatin-induced mechanical hyperalgesia at 50 to 100 mg.kg, iv by paw pressure test; assay type: functional

SMILES: CC(=O)NC1CCN(S(=O)(=O)c2ccc(F)cc2)CC1 [SAPUNIFIRAM]
- minimal effective dose [1]: 0.01 mg/kg
- Activity [2]: inactive
- Time [3]: 15.7 s
- Time [4]: 16.5 s
- Time [5]: 16.3 s
- Time [6]: 15.6 s
- Time [7]: 15.6 s
- Time [8]: 10.4 s
- Time [9]: 12.4 s
- Time [10]: 11.2 s

SMILES: CC(C)S(=O)(=O)N1CC[C@@H]2NC(=O)C[C@@H]2C1
- Activity [11]: inactive

SMILES: O=C1C[C@H]2CN(S(=O)(=O)c3ccc(F)cc3)CC[C@@H]2N1 (relative stereo)
- MED [1]: 1 mg/kg

SMILES: O=C1C[C@H]2CN(C(=O)c3ccccc3)CC[C@@H]2N1 (relative stereo)
- minimal effective dose [1]: 3 mg/kg

SMILES: NC(=O)CN1CCCC1=O [PIRACETAM]
- minimal effective dose [1]: 30 mg/kg

SMILES: CC(=O)NC1CCN(S(=O)(=O)C(C)C)CC1
- minimal effective dose [1]: 1 mg/kg

SMILES: O=C1O[C@H]([C@@H](O)CO)C(O)=C1O [ASCORBIC ACID]
- Activity [12]: 50%

SMILES: O=C1C[C@H]2CN(S(=O)(=O)c3ccc(F)cc3)CC[C@@H]2N1 (stereo in doubt; (-)-7)
- minimal effective dose [1]: 1 mg/kg

SMILES: O=C1C[C@@H]2CN(C(=O)c3ccccc3)CC[C@@H]2N1 (relative stereo)
- minimal effective dose [1]: 3 mg/kg

SMILES: O=C1C[C@@H]2CN(S(=O)(=O)c3ccc(F)cc3)CC[C@@H]2N1 (relative stereo)
- MED [1]: 0.1 mg/kg

SMILES: O=C(O)CCCCC1CCSS1 (stereo not drawn) [LIPOIC ACID, ALPHA]
- Activity [12]: 50%

SMILES: O=C1CC2CN(S(=O)(=O)c3ccc(F)cc3)CCC2N1 (racemic; form 1)
- Activity [2]: Active

SMILES: O=C1C[C@@H]2CN(S(=O)(=O)c3ccc(F)cc3)CC[C@@H]2N1 (stereo in doubt; (-)-4)
- minimal effective dose [1]: 0.1 mg/kg

SMILES: CC(C)S(=O)(=O)N1CC[C@@H]2NC(=O)C[C@H]2C1 (relative stereo)
- minimal effective dose [1]: 10 mg/kg

SMILES: O=C1CC2CN(S(=O)(=O)c3ccc(F)cc3)CCC2N1 (racemic; form 2)
- Activity [2]: Active

SMILES: CC(=O)NC1CCN(C(=O)c2ccccc2)CC1
- minimal effective dose [1]: 10 mg/kg

SMILES: O=C1C[C@@H]2CN(S(=O)(=O)c3ccc(F)cc3)CC[C@@H]2N1 (stereo in doubt; (+)-4)
- Activity [12]: 75%
